Biological target: T1, Fatty-acid amide hydrolase 1 (Homo sapiens) (UniProt O00519)
T1 sequence (whole entry): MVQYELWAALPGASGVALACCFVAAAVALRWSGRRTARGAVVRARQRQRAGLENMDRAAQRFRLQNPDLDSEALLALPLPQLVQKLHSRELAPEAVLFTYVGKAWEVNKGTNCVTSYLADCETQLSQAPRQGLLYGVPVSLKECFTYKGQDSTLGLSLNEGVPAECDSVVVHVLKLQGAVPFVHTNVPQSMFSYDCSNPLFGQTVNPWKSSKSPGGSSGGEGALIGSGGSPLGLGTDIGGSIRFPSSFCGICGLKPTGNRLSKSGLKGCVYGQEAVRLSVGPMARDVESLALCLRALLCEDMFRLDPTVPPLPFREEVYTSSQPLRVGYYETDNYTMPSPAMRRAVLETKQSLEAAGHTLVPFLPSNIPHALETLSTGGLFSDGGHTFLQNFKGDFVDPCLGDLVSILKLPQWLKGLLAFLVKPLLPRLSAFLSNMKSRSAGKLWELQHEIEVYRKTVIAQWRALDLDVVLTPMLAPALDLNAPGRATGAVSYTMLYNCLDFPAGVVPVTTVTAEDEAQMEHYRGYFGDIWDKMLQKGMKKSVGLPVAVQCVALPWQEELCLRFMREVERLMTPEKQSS
Experiment: Ratio of Kinact to Ki for histidine6-tagged human FAAH
Method in brief: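 Human FAAH construct: aa 32–579, N-terminal transmembrane-deleted, N-terminal His6 tag, expressed in E. coli and purified to >95% by SDS–PAGE. Potency measured as kinact/Ki in a GDH-coupled FAAH assay in 384-well format. kobs was plotted against [I]; kinact/Ki came from the slope kinact/[Ki(1+[S]/Km)].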

Row | Ratio [M⁻¹ s⁻¹] | SMILES
1 | 1920 | Cc1c(CN2CCN(C(=O)Nc3ccccc3)CC2)sc2ccccc12
2 | < 10 | CC(=O)Nc1ccc(NC(=O)N2CCN(Cc3sc4ccccc4c3C)CC2)cn1
3 | < 10 | Cc1c(CN2CCN(C(=O)Nc3ccc(Cl)nc3)CC2)sc2ccccc12
4 | 924 | Cc1c(CN2CCN(C(=O)Nc3cccnn3)CC2)sc2ccccc12
5 | 1000 | CNc1ccc(NC(=O)N2CCN(Cc3sc4ccccc4c3C)CC2)cn1
6 | 1920 | Cc1c(CN2CCN(C(=O)Nc3ccc(N)nc3)CC2)sc2ccccc12
7 | 70 | Cc1c(CN2CCN(C(=O)Nc3ccc(Br)nc3)CC2)sc2ccccc12
8 | 900 | Cc1ccc(NC(=O)N2CCN(Cc3sc4ccccc4c3Cl)CC2)cn1
9 | 2640 | Cc1ccc2sc(CN3CCN(C(=O)Nc4cccnc4)CC3)c(C)c2c1
10 | 2400 | Cc1c(CN2CCN(C(=O)Nc3cccnc3)CC2)sc2ccccc12
11 | 14 | CCOc1ccc2c(C)c(CN3CCN(C(=O)Nc4cccnc4)CC3)sc2c1
12 | 2400 | Cc1c(CN2CCN(C(=O)Nc3ccc(N(C)C)nc3)CC2)sc2ccccc12
13 | 924 | CCNc1ccc(NC(=O)N2CCN(Cc3sc4ccccc4c3C)CC2)cn1

More lines, now with the values behind:

Row | SMILES | Ratio [M⁻¹ s⁻¹]
14 | Cc1c(CC2CCN(C(=O)Nc3cccnc3)CC2)sc2ccccc12 | 5130
15 | CCc1c(CC2CCN(C(=O)Nc3cccnc3)CC2)sc2ccccc12 | 1670
16 | Cc1c(CN2CCN(C(=O)Nc3ccc(C(F)(F)F)nc3)CC2)sc2ccccc12 | 42
17 | CCc1c(CC2CCN(C(=O)Nc3cccnc3)CC2)sc2ccc(F)cc12 | 2290
18 | Cc1c(CN2CCN(C(=O)NC3CCCCC3)CC2)sc2ccccc12 | < 10
19 | Cc1c(CN2CCN(C(=O)NCCO)CC2)sc2ccccc12 | 42
20 | CCN(CC)c1ccc(NC(=O)N2CCN(Cc3sc4ccccc4c3C)CC2)cn1 | 1560
21 | Cc1c(C(=O)C2CCN(C(=O)Nc3cccnc3)CC2)sc2ccccc12 | 3600
22 | CNC(=O)CNC(=O)N1CCN(Cc2sc3ccccc3c2C)CC1 | < 10
23 | Cc1c(CN2CCN(C(=O)NC(C)C)CC2)sc2ccccc12 | 70
24 | Cc1c(CN2CCN(C(=O)NC(C)(C)C)CC2)sc2ccccc12 | < 10
25 | Cc1c(C(C)C2CCN(C(=O)Nc3cccnc3)CC2)sc2ccccc12 (stereo in doubt; 17-E1) | 34
26 | CCCCNC(=O)N1CCN(Cc2sc3ccccc3c2C)CC1 | 44

Biological target: T2, Fatty-acid amide hydrolase 1 (Rattus norvegicus) (UniProt P97612)
T2 sequence (whole entry): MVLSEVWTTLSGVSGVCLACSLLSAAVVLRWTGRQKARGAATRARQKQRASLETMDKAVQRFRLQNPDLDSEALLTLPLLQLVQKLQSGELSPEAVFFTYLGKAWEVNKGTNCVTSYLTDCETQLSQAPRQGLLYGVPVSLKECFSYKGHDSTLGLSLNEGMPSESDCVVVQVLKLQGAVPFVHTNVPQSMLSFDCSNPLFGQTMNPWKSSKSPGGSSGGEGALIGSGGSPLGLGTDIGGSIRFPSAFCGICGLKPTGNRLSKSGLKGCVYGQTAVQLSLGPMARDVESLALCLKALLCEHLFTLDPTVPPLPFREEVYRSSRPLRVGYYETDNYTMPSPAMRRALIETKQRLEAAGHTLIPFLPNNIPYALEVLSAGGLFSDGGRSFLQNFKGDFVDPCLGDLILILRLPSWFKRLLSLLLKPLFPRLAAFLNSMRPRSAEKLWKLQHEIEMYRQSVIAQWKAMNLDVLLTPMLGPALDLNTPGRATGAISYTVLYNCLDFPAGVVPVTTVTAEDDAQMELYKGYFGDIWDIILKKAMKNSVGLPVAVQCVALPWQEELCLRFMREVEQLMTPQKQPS
Experiment: Ratio of Kinact to Ki for histidine6-tagged rat FAAH
Method in brief: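 Rat FAAH construct: aa 30–579, N-terminal transmembrane-deleted, N-terminal His6 tag, E. coli-expressed and purified to >95% purity. Activity read by a GDH-coupled enzyme assay in 384-well plates. Second-order kinact/Ki was derived from the linear slope of kobs versus [I], correcting with (1+[S]/Km).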

Row | Ratio [M⁻¹ s⁻¹] | SMILES
27 | 762 | Cc1c(CN2CCN(C(=O)Nc3ccccc3)CC2)sc2ccccc12
28 | < 10 | CC(=O)Nc1ccc(NC(=O)N2CCN(Cc3sc4ccccc4c3C)CC2)cn1
29 | 242 | Cc1c(CN2CCN(C(=O)Nc3ccc(Cl)nc3)CC2)sc2ccccc12
30 | 191 | Cc1c(CN2CCN(C(=O)Nc3cccnn3)CC2)sc2ccccc12
31 | 635 | CNc1ccc(NC(=O)N2CCN(Cc3sc4ccccc4c3C)CC2)cn1
32 | 762 | Cc1c(CN2CCN(C(=O)Nc3ccc(N)nc3)CC2)sc2ccccc12
33 | 157 | Cc1c(CN2CCN(C(=O)Nc3ccc(Br)nc3)CC2)sc2ccccc12
34 | 133 | Cc1ccc(NC(=O)N2CCN(Cc3sc4ccccc4c3Cl)CC2)cn1
35 | 557 | Cc1ccc2sc(CN3CCN(C(=O)Nc4cccnc4)CC3)c(C)c2c1
36 | 1080 | Cc1c(CN2CCN(C(=O)Nc3cccnc3)CC2)sc2ccccc12
37 | < 10 | CCOc1ccc2c(C)c(CN3CCN(C(=O)Nc4cccnc4)CC3)sc2c1
38 | 1080 | Cc1c(CN2CCN(C(=O)Nc3ccc(N(C)C)nc3)CC2)sc2ccccc12
39 | 191 | CCNc1ccc(NC(=O)N2CCN(Cc3sc4ccccc4c3C)CC2)cn1

The remaining lines, values behind:

Row | SMILES | Ratio [M⁻¹ s⁻¹]
40 | Cc1c(CC2CCN(C(=O)Nc3cccnc3)CC2)sc2ccccc12 | 2610
41 | CCc1c(CC2CCN(C(=O)Nc3cccnc3)CC2)sc2ccccc12 | 1010
42 | Cc1c(CN2CCN(C(=O)Nc3ccc(C(F)(F)F)nc3)CC2)sc2ccccc12 | < 10
43 | CCc1c(CC2CCN(C(=O)Nc3cccnc3)CC2)sc2ccc(F)cc12 | 1140
44 | Cc1c(CN2CCN(C(=O)NC3CCCCC3)CC2)sc2ccccc12 | < 10
45 | Cc1c(CN2CCN(C(=O)NCCO)CC2)sc2ccccc12 | < 10
46 | CCN(CC)c1ccc(NC(=O)N2CCN(Cc3sc4ccccc4c3C)CC2)cn1 | 1430
47 | Cc1c(C(=O)C2CCN(C(=O)Nc3cccnc3)CC2)sc2ccccc12 | 1230
48 | CNC(=O)CNC(=O)N1CCN(Cc2sc3ccccc3c2C)CC1 | < 10
49 | Cc1c(CN2CCN(C(=O)NC(C)C)CC2)sc2ccccc12 | < 10
50 | Cc1c(CN2CCN(C(=O)NC(C)(C)C)CC2)sc2ccccc12 | < 10
51 | Cc1c(C(C)C2CCN(C(=O)Nc3cccnc3)CC2)sc2ccccc12 (stereo in doubt; 17-E1) | < 10
52 | CCCCNC(=O)N1CCN(Cc2sc3ccccc3c2C)CC1 | 13

Source: ChEMBL document CHEMBL1152917, “Benzothiophene piperazine and piperidine urea inhibitors of fatty acid amide hydrolase (FAAH)” (2009)
